ChEMBL document CHEMBL1833902, “Design, synthesis, and biological studies of efficient multivalent melanotropin ligands: tools toward melanoma diagnosis and treatment” (J Med Chem, 2011)
The source made the active and inactive calls. The rule behind the calls is not given here.

Experiments:
Melanocortin receptor 4 [1] = molecular target: T1, Melanocortin receptor 4 (Homo sapiens, UniProt P32245); test: Agonist activity at of human MC4R expressed in HEK293 cells assessed as cAMP level at 10^-7 to 10^-12 M after 15 mins by chemiluminescent assay relative to 10% forskolin response; type: functional, cell-based
Summary of the method: (§1)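 Same cAMP immunoassay in HEK293/hMC4R cells (1mM IBMX, 15 min ligand at 37°C, basal subtracted). For each ligand, the concentration giving cAMP at 5%, 10% or 25% of the 10 μM forskolin maximum was found. Receptor occupancy there was computed as [RL] = Bmax × [L]/([L] + Kd), with Kd from the Eu-NDP-α-MSH competition binding assays.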

Melanocortin receptor 4 [2] = molecular target: T1, Melanocortin receptor 4; test: Agonist activity at human MC4R expressed in HEK293 cells assessed as increase in cAMP production at 10^-7 to 10^-12 M after 15 mins by chemiluminescent assay; type: functional, cell-based
Summary of the method: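 HEK293/hMC4R cells in DMEM with 10% SCS, seeded 3 days ahead. Cells pre-incubated 10 min at 37°C with 1mM IBMX, then 8 ligand concentrations given for 15 min at 37°C. Lysed 25 min at 37°C. cAMP measured by competitive chemiluminescent immunoassay (AP conjugate, anti-cAMP antibody) against a same-run standard curve, basal subtracted. Triplicate wells, 3 experiments.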

Melanocortin receptor 4 [3] = molecular target: T1, Melanocortin receptor 4; test: Agonist activity at of human MC4R expressed in HEK293 cells assessed as cAMP level at 10^-7 to 10^-12 M after 15 mins by chemiluminescent assay relative to 5% forskolin response; type: functional, cell-based; summary of the method: as §1
Melanocortin receptor 4 [4] = molecular target: T1, Melanocortin receptor 4; test: Displacement of Eu-NDP-alpha-MSH from human MC4R expressed in HEK293 cells after 2 hrs by time resolved fluorescence assay; type: cell-based

T1 sequence (P32245 whole entry): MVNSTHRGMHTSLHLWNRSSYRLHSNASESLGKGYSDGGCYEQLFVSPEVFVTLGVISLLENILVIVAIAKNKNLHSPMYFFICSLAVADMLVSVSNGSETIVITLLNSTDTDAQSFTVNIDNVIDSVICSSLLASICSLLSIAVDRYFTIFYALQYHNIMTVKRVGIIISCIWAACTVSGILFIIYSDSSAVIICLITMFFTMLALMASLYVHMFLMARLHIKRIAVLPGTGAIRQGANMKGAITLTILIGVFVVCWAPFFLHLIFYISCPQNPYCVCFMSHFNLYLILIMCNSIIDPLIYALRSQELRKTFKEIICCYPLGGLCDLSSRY

SMILES: C#CCCCC(=O)N[C@@H](Cc1cnc[nH]1)C(=O)N[C@H](Cc1ccccc1)C(=O)N[C@@H](CCCNC(=N)N)C(=O)N[C@@H](Cc1c[nH]c2ccccc12)C(=O)Nc1cn(CC(=O)NCCCC(CCCNC(=O)Cn2cc(NC(=O)[C@H](Cc3c[nH]c4ccccc34)NC(=O)[C@H](CCCNC(=N)N)NC(=O)[C@@H](Cc3ccccc3)NC(=O)[C@H](Cc3cnc[nH]3)NC(=O)CCC#C)nn2)(NC(=O)CNC(=O)Cn2cc(NC(=O)[C@H](Cc3c[nH]c4ccccc34)NC(=O)[C@H](CCCNC(=N)N)NC(=O)[C@@H](Cc3ccccc3)NC(=O)[C@H](Cc3cnc[nH]3)NC(=O)CCC#C)nn2)C(=O)NCCC(N)=O)nn1 (some centres not stated)
- Activity (Melanocortin receptor 4 [1]): 75000 pmol
- Activity (Melanocortin receptor 4 [2]): Active
- Activity (Melanocortin receptor 4 [3]): 14000 pmol

SMILES: C#CCCCC(=O)N[C@@H](Cc1cnc[nH]1)C(=O)N[C@H](Cc1ccccc1)C(=O)N[C@@H](CCCNC(=N)N)C(=O)N[C@@H](Cc1c[nH]c2ccccc12)C(=O)Nc1cn(CC(=O)NCCCC(CCCNC(=O)Cn2cc(NC(=O)[C@H](Cc3c[nH]c4ccccc34)NC(=O)[C@H](CCCNC(=N)N)NC(=O)[C@@H](Cc3ccccc3)NC(=O)[C@H](Cc3cnc[nH]3)NC(=O)CCC#C)nn2)(NC(=O)CNC(C)=O)C(=O)NCCC(N)=O)nn1 (some centres not stated)
- Activity (Melanocortin receptor 4 [1]): 45000 pmol
- IC50 (Melanocortin receptor 4 [4]): 310 nM
- Activity (Melanocortin receptor 4 [2]): Active
- Activity (Melanocortin receptor 4 [3]): 12000 pmol
